In article PMC7900901 (SLAS discovery : advancing life sciences R & D, 2017):
Entries after “also recorded” stand apart in the source; their conditions may differ. Read-outs that look alike come from different tables or passages of the source. Values belong to the molecule of their own block, whether it stands above or below them.

How the values were obtained:
Type in all cases: biochemical
human TDP1 [1] = molecular target: T1, human TDP1 (Homo sapiens, UniProt Q9NUW8); experiment: Reversibility of inhibition by preincubation and rapid dilution; settings: for Reversibility of inhibition: preincubation at 10X IC50 for 1 h, 100-fold dilution; for Recovery of the uninhibited control rate: after preincubation with compound for 1 h, rapid dilution
T1 sequence (Q9NUW8 whole entry): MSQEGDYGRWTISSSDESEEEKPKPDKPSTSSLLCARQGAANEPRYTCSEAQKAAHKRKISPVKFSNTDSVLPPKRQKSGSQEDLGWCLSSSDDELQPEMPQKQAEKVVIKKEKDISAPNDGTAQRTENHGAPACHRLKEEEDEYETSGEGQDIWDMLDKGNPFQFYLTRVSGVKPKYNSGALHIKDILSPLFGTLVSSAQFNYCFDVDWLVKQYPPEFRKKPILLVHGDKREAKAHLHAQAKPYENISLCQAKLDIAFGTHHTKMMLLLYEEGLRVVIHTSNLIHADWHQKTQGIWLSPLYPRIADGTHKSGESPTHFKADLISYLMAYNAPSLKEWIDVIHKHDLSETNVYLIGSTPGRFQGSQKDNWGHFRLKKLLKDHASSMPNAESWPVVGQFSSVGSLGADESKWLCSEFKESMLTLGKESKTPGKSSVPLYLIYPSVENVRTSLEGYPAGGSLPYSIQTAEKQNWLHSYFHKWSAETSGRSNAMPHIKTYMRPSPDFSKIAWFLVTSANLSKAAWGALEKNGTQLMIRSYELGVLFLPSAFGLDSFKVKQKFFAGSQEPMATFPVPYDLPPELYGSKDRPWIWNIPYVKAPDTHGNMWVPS

human TDP1 [2] = molecular target: T1, human TDP1; experiment: Continuous FRET assay, IC50 determination of inhibitors of TDP1
human TDP1 [3] = molecular target: T1, human TDP1; experiment: Mechanism of inhibition, substrate/inhibitor matrix
How it was run: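 Full-length TDP1 was preincubated with test compound on ice for 1 h. Then eosin/TAMRA FRET substrate was added, […] twofold dilutions from 2.25 to 0.035 μM, with three inhibitor levels plus a no-inhibitor control. Final TDP1 was 500 pM in PBS pH 8.0 buffer. Eosin fluorescence (ex 525/em 545 nm) was read over about 1 h at 28 °C. Rate versus substrate data were fitted to competitive, noncompetitive (pure and mixed) and uncompetitive models, with the best fit chosen by Akaike's Information Criterion.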

[4] = 500 pM TDP1, 1.5 μM FRET substrate, 1 h preincubation

SMILES: C[C@@]12CCCc3coc(c31)C(=O)c1cc3c(cc12)C(=O)C=CC3=O [Xestoquinone]
IC50 (human TDP1 [2]): 93 ± 1.1 µM

SMILES: CC(C)=CCC12OC1(O)C(=O)c1c(O)cccc1C2=O (centres unmarked) [2,3-epoxy-8-hydroxy-lapachol]
Mechanism of inhibition (human TDP1 [3]; inhibitor at 0, 6.6, 20 and 60 μM, Akaike's Information Criterion): mixed-type noncompetitive mechanism
Ki (human TDP1 [3]; read-out: Kie (inhibition constant for TDP1 alone), mixed noncompetitive model): 40.9 ± 14.1 µM
Recovery of the uninhibited control rate (human TDP1 [1]): 90%
Reversibility of inhibition (human TDP1 [1]): fully reversible

SMILES: CC(=O)Oc1ccc2ccc(=O)oc2c1OC(C)=O [Daphnetin diacetate]
IC50 (human TDP1 [2]): 1.1 ± 0.2 µM

SMILES: COC[C@H]1OC(=O)c2coc3c2[C@@]1(C)C1=C(C3=O)[C@@H]2CCC(=O)[C@@]2(C)C[C@H]1OC(C)=O [wortmannin, reference compound]
Inhibition of TDP1 (human TDP1 [2]; concentrations up to 500 μM): unable to inhibit TDP1; also recorded: did not inhibit TDP1

Second part, led by results:

Reversibility of inhibition (human TDP1 [1]; listed as Halenoquinone): irreversible inhibition
IC50 (human TDP1 [2]; [4]): 26 ± 1 µM
SMILES: C[C@@]12CCC(=O)c3coc(c31)C(=O)c1cc3c(cc12)C(=O)C=CC3=O [Halenaquinone]
Reversibility of inhibition (human TDP1 [1]): irreversibly inhibited TDP1; also recorded: irreversibly inhibiting TDP1

IC50 (human TDP1 [2]): 52 ± 1 µM
SMILES: C[C@H](O)C#CC#CC#CC#CCCCCCCCC(=O)O [Minquartynoic acid]

IC50 (human TDP1 [2]; [4]): 24 ± 1.1 µM
SMILES: C[C@@]12CCC(=O)c3coc(c31)C(=O)c1cc3c(O)ccc(OS(=O)(=O)O)c3cc12.[Na+] [Halenaquinol sulfate]
Reversibility of inhibition (human TDP1 [1]): irreversibly inhibited TDP1; also recorded: irreversibly inhibiting TDP1

Recovery of the uninhibited control rate (human TDP1 [1]): 90%
SMILES: O=C(O)C1=CC(=C(c2ccc(O)c(C(=O)O)c2)c2ccc(O)c(C(=O)O)c2)C=CC1=O [Aurintricarboxylic acid, reference compound]
